Results published in ChEMBL document CHEMBL1124904, “7-Oxabicyclo[2.2.1]heptyl carboxylic acids as thromboxane A2 antagonists: aza omega-chain analogues” (J Med Chem, 1990).
Blank lines part the entries; values can stand above or below the compound they belong to.

Tests used:
[1] = organism: Homo sapiens; assay: Ability to inhibit platelet aggregation of human platelet-rich plasma (PRP) induced by 800 uM of AA-IPA (arachidonic acid); type: functional; settings: read-out: I50
Outline: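 Human platelet-rich plasma; aggregation triggered by arachidonic acid at 800 μM. Test acids were also checked against ADP (20 μM)-induced aggregation. I50 taken as the concentration inhibiting aggregation.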

[2] = molecular target: T1, Thromboxane A2 receptor (Homo sapiens, UniProt P21731); assay: Binding affinity was determined from the inhibition of [3H]-SQ 29,548 binding to Thromboxane A2 receptor in human platelet membranes.; type: cell membranes
T1 sequence (P21731 whole entry): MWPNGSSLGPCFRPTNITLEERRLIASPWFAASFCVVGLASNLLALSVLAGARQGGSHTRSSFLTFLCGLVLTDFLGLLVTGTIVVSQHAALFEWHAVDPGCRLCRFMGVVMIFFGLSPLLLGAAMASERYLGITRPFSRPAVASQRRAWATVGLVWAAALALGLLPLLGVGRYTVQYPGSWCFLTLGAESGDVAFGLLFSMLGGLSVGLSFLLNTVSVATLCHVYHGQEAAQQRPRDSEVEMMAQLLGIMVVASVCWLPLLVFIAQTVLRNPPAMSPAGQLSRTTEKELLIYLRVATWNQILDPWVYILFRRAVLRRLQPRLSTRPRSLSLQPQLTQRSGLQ
Outline: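 Radioligand binding to human platelet membranes with [5,6-3H2]-SQ 29,548 as tracer; Kd derived from inhibition of specific binding.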

[3] = organism: Homo sapiens; assay: Evaluated for ability to inhibit platelet aggregation of human platelet-rich plasma (PRP) induced by 11.9-epoxymethano-PGH2.; type: functional; settings: read-out: I50
Outline: (§1)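 Human PRP aggregation induced by U-46,619 (11,9-epoxymethano-PGH2, stable PGH2/TxA2 mimic) at 5 or 10 μM; I50 reported. Values are single determinations unless otherwise noted.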

[4] = tested on: Cavia porcellus; assay: Evaluated for the percent inhibition of arachidonate-induced air-way resistance at 60 min after dosing (0.1 mg/kg iv) in anesthetized guinea pig.; type: functional
Outline: (§2)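 Anesthetized guinea pig dosed iv with antagonist at 0.1 mg/kg (some at 1.0 mg/kg). Arachidonic acid 0.5 mg/kg iv given as challenge 3 or 60 min later. Airway resistance, dynamic compliance and blood pressure recorded; percent inhibition of each response.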

[5] = tested on: Cavia porcellus; assay: Evaluated for the percent inhibition of arachidonate-induced hypertension resulting in decreases in blood pressure at 3 min after dosing (0.1 mg/kg iv) in anesthetized guinea pig.; type: functional; outline: as §2
[6] = tested on: Cavia porcellus; assay: Evaluated for the percent inhibition of arachidonate-induced air-way resistance at 3 min after dosing (0.1 mg/kg iv) in anesthetized guinea pig.; type: functional; outline: as §2
[7] = tested on: Cavia porcellus; assay: Evaluated for the percent inhibition of arachidonate-induced dynamic compliance at 3 min after dosing (0.1 mg/kg iv) in anesthetized guinea pig.; type: functional; outline: as §2
[8] = organism: Rattus norvegicus; assay: Evaluated for its potency Rat aorta (RA) strips in the presence of increasing concentrations; type: functional
Outline: (§3)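 Rat aortic strips contracted by U-46,619 in cumulative dose-response curves, repeated with increasing antagonist concentrations; Kb from analysis of the rightward shift.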

[9] = tested on: Cavia porcellus; assay: Evaluated for the percent inhibition of arachidonate-induced hypertension resulting in decreases in blood pressure at 60 min after dosing (0.1 mg/kg iv) in anesthetized guinea pig.; type: functional; outline: as §2
[10] = organism: Cavia porcellus; assay: Evaluated for its potency in Guinea pig trachea (GPT) spirals in the presence of increasing concentrations; type: functional
Outline: (§4)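 Guinea pig tracheal spirals contracted by U-46,619 in cumulative dose-response curves, repeated with increasing antagonist concentrations; Kb from analysis of the rightward shift.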

[11] = tested on: Cavia porcellus; assay: Evaluated for the percent inhibition of arachidonate-induced dynamic compliance at 60 min after dosing (0.1 mg/kg iv) in anesthetized guinea pig.; type: functional; outline: as §2
[12] = organism: Cavia porcellus; assay: Evaluated for its potency in guinea pig trachea (GPT) spirals in the presence of increasing concentrations; type: functional; outline: as §4
[13] = organism: Homo sapiens; assay: Evaluated for ability to inhibit platelet aggregation of human platelet-rich plasma (PRP) induced by 11.9-epoxymethano-PGH2; type: functional; settings: read-out: I50; outline: as §1
[14] = organism: Rattus norvegicus; assay: Evaluated for its potency in rat aorta (RA) strips in the presence of increasing concentrations; type: functional; outline: as §3

Compound: CCCCCC(=O)NC(C)(C)C(=O)NCC1C2CCC(O2)C1C/C=C/CCCC(=O)O (configuration not stated)
- IC50 ([1]; Homo sapiens, Plasma): 520000 nM

Compound: CCCCCNC(=O)CCNC(=O)C1C2CCC(O2)C1C/C=C/CCCC(=O)O (configuration not stated)
- IC50 ([1]; Homo sapiens, Plasma): 14000 nM

Compound: CCCCCCCNC1C2CCC(O2)C1C/C=C/CCCC(=O)O (configuration not stated)
- IC50 ([1]; Homo sapiens, Plasma): 120000 nM

Compound: O=C(O)CCC/C=C/CC1C2CCC(O2)C1CCNC(=O)Nc1ccccc1 (configuration not stated)
- IC50 ([1]; Homo sapiens, Plasma): 184000 nM

Compound: CCCCC(=O)NCCC(=O)NCC1C2CCC(O2)C1C/C=C/CCCC(=O)O (configuration not stated)
- IC50 ([1]; Homo sapiens, Plasma): 14000 nM

Compound: CCCCCNC(=O)CCC(=O)NC1C2CCC(O2)C1C/C=C/CCCC(=O)O (configuration not stated)
- IC50 ([1]; Homo sapiens, Plasma): 160000 nM

Compound: CCCCCCNC(=O)CC(=O)NC1C2CCC(O2)C1C/C=C/CCCC(=O)O (configuration not stated)
- IC50 ([1]; Homo sapiens, Plasma): 125000 nM

Compound: CCCCCNCCC1C2CCC(O2)C1C/C=C/CCCC(=O)O (configuration not stated)
- IC50 ([1]; Homo sapiens, Plasma): 340000 nM

Compound: O=C(O)CCC/C=C/CC1C2CCC(O2)C1CNCCNc1ccccc1 (configuration not stated)
- IC50 ([1]; Homo sapiens, Plasma): 65000 nM

Compound: CCCCCCCC(=O)NCC(=O)NCC1C2CCC(O2)C1C/C=C/CCCC(=O)O (stereo in doubt; 51)
- Inhibition [4]: 79%
- IC50 [1]: 220 nM
- Inhibition [6]: 97%
- Inhibition [7]: 98%
- Kd [2]: 17.5 nM
- Kb [8]: 3.4 nM
- IC50 [3]: 430 nM
- Inhibition [9]: 130%
- Kb [10]: 2 nM
- Inhibition [11]: 74%

More lines, in order of falling IC50 ([1]; Homo sapiens, Plasma), values ahead:

- IC50 ([1]; Homo sapiens, Plasma): 11000 nM
Compound: O=C(O)CCC/C=C/CC1C2CCC(O2)C1NC(=O)CCCc1ccccc1 (configuration not stated)

- IC50 ([1]; Homo sapiens, Plasma): 6600 nM
Compound: CCCCCCC(=O)NCC(=O)NCC1C2CCC(O2)C1C/C=C/CCCC(=O)O (single isomer, unassigned; (+))
- Kb ([8]; Rattus norvegicus, Aorta): 326 nM
- Kb ([10]; Cavia porcellus, Trachea): 174 nM

- IC50 ([1]; Homo sapiens, Plasma): 5500 nM
Compound: O=C(O)CCC/C=C/CC1C2CCC(O2)C1CNC(=O)C(=O)Nc1ccccc1 (configuration not stated)

- IC50 ([1]; Homo sapiens, Plasma): 3000 nM
Compound: CCCCCC(=O)N(C)CC(=O)NCC1C2CCC(O2)C1C/C=C/CCCC(=O)O (configuration not stated)

- IC50 ([1]; Homo sapiens, Plasma): 1400 nM
Compound: COc1ccc(SCC(=O)NCC2C3CCC(O3)C2C/C=C/CCCC(=O)O)cc1 (configuration not stated)

- IC50 ([1]; Homo sapiens, Plasma): 1100 nM
Compound: CCCCOC(=O)NCC(=O)NCC1C2CCC(O2)C1C/C=C/CCCC(=O)O (configuration not stated)

- IC50 ([1]; Homo sapiens, Plasma): 970 nM
- Kd [2]: 26.4 nM
- IC50 ([3]; Homo sapiens, Plasma): 9600 nM
Compound: CCCCCC/C(S)=N/C/C(S)=N/CC1C2CC[C@@H](O2)C1C/C=C/CCCC(=O)O (some centres not stated)

- IC50 ([1]; Homo sapiens, Plasma): 660 nM
Compound: CCCCCCC(=O)OCC(=O)NCC1C2CCC(O2)C1C/C=C/CCCC(=O)O (configuration not stated)

- IC50 ([1]; Homo sapiens, Plasma): 160 nM
- IC50 [13]: 1950 nM
- Kd [2]: 2.6 nM
Compound: O=C(O)CCC/C=C/CC1C2CCC(O2)C1CNC(=O)CNC(=O)CCCCC1CCCCC1 (configuration not stated)
- Kb [12]: 0.07 nM
- Kb [14]: 2.5 nM

- IC50 ([1]; Homo sapiens, Plasma): 40 nM
- Kd [2]: 12.4 nM
- IC50 ([3]; Homo sapiens, Plasma): 230 nM
Compound: CCCCCC/C(S)=N/CC(=O)NCC1C2CCC(O2)C1C/C=C/CCCC(=O)O (configuration not stated)
- Inhibition [4]: 51%
- Inhibition [5]: 178%
- Inhibition [6]: 97%
- Inhibition [7]: 94%
- Kb ([8]; Rattus norvegicus, Aorta): 1.1 nM
- Inhibition [9]: 158%
- Kb ([10]; Cavia porcellus, Trachea): 4.4 nM
- Inhibition [11]: 56%
